Assay results: ChEMBL document CHEMBL2062460, “Disubstituted thiourea derivatives and their activity on CNS: synthesis and biological evaluation” (Eur J Med Chem, 2012)
≈ marks a conversion by molar mass, not a printed value. Calls of active or inactive are those of the source. No cut-off for these calls is given here.

Assays:
[1] = system: Staphylococcus aureus; experiment: Antibacterial activity against methicillin-susceptible Staphylococcus aureus clinical isolate 267/08 after 18 hrs by twofold serial agar dilution technique; type: functional; conditions: clinical isolate 267/08, 18 h
Procedure, shortened: (§1)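 Clinical isolates came from patients in Warsaw Medical University Hospitals and were classed as methicillin-susceptible or -resistant. MIC was determined by twofold serial agar dilution on Mueller–Hinton II agar (CLSI), 3.125–400 µg/mL in agar, with compounds in methanol or DMSO. Inoculum was 10^4 CFU/mL and plates were read after 18 h at 35 °C.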

[2] = system: Escherichia coli; experiment: Antibacterial activity against Escherichia coli NCTC 8196 at 400 ug/disc after 18 hrs by disc diffusion method; type: functional, organism-based
Procedure, shortened: (§2)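 Disc diffusion per CLSI on Mueller–Hinton II agar; 9 mm paper discs loaded from methanol or DMSO solutions to 400 µg per disc, dried; growth inhibition zone diameter read after 18 h at 35 °C.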

[3] = system: Candida albicans; experiment: Antifungal activity against Candida albicans ATCC 10231 at 400 ug/disc after 18 hrs by disc diffusion method; type: functional, organism-based
Procedure, shortened: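 Yeasts tested by disc diffusion (CLSI) on RPMI agar with 2% glucose; 9 mm paper discs bearing 400 µg compound from methanol or DMSO solution; inhibition zone diameter read after 18 h at 35 °C.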

[4] = system: Staphylococcus epidermidis; experiment: Antibacterial activity against methicillin-resistant Staphylococcus epidermidis clinical isolate 318/08 after 18 hrs by twofold serial agar dilution technique; type: functional; conditions: clinical isolate 318/08, 18 h; procedure, shortened: as §1
[5] = system: Pseudomonas aeruginosa; experiment: Antibacterial activity against Pseudomonas aeruginosa ATCC 15442 at 400 ug/disc after 18 hrs by disc diffusion method; type: functional, organism-based; procedure, shortened: as §2
[6] = system: Bacillus cereus; experiment: Antibacterial activity against Bacillus cereus ATCC 11778 after 18 hrs by twofold serial agar dilution technique; type: functional; conditions: ATCC 11778, 18 h
[7] = system: Staphylococcus epidermidis; experiment: Antibacterial activity against methicillin-resistant Staphylococcus epidermidis clinical isolate 377/09 after 18 hrs by twofold serial agar dilution technique; type: functional; conditions: clinical isolate 377/09, 18 h; procedure, shortened: as §1
[8] = system: Staphylococcus epidermidis; experiment: Antibacterial activity against methicillin-resistant Staphylococcus epidermidis clinical isolate 342/09 after 18 hrs by twofold serial agar dilution technique; type: functional; conditions: clinical isolate 342/09, 18 h; procedure, shortened: as §1
[9] = system: Staphylococcus aureus; experiment: Antibacterial activity against methicillin-resistant Staphylococcus aureus clinical isolate 329/08 after 18 hrs by twofold serial agar dilution technique; type: functional; conditions: clinical isolate 329/08, 18 h; procedure, shortened: as §1
[10] = system: Staphylococcus epidermidis; experiment: Antibacterial activity against methicillin-resistant Staphylococcus epidermidis clinical isolate 343/09 after 18 hrs by twofold serial agar dilution technique; type: functional; conditions: clinical isolate 343/09, 18 h; procedure, shortened: as §1
[11] = system: Pseudomonas aeruginosa; experiment: Antibacterial activity against Pseudomonas aeruginosa ATCC 27853 at 400 ug/disc after 18 hrs by disc diffusion method; type: functional, organism-based; procedure, shortened: as §2
[12] = system: Staphylococcus epidermidis; experiment: Antibacterial activity against methicillin-resistant Staphylococcus epidermidis clinical isolate 341/09 after 18 hrs by twofold serial agar dilution technique; type: functional; conditions: clinical isolate 341/09, 18 h; procedure, shortened: as §1
[13] = system: Micrococcus luteus; experiment: Antibacterial activity against Micrococcus luteus ATCC 10240 at 400 ug/disc after 18 hrs by disc diffusion method; type: functional; conditions: ATCC 10240, 18 h, read-out: DIZ; procedure, shortened: as §2
[14] = system: Pseudomonas aeruginosa; experiment: Antibacterial activity against Pseudomonas aeruginosa NCTC 6749 at 400 ug/disc after 18 hrs by disc diffusion method; type: functional, organism-based; procedure, shortened: as §2
[15] = system: Staphylococcus epidermidis; experiment: Antibacterial activity against methicillin-resistant Staphylococcus epidermidis clinical isolate 317/08 after 18 hrs by twofold serial agar dilution technique; type: functional; conditions: clinical isolate 317/08, 18 h; procedure, shortened: as §1
[16] = system: Bacillus subtilis; experiment: Antibacterial activity against Bacillus subtilis ATCC 6633 after 18 hrs by twofold serial agar dilution technique; type: functional; conditions: ATCC 6633, 18 h
[17] = system: Human immunodeficiency virus 1; experiment: Antiviral activity against HIV1 infected in human MT4 cells assessed as virus-induced cytopathogenicity after 4 days by MTT assay; type: functional, organism-based; conditions: Human immunodeficiency virus 1, MT4, 96 h
[18] = system: Escherichia coli; experiment: Antibacterial activity against Escherichia coli ATCC 25922 at 400 ug/disc after 18 hrs by disc diffusion method; type: functional, organism-based; procedure, shortened: as §2
[19] = system: Staphylococcus aureus; experiment: Antibacterial activity against methicillin-susceptible Staphylococcus aureus clinical isolate 269/08 after 18 hrs by twofold serial agar dilution technique; type: functional; conditions: clinical isolate 269/08, 18 h; procedure, shortened: as §1
[20] = system: Staphylococcus aureus; experiment: Antibacterial activity against Staphylococcus aureus ATCC 6538 at 400 ug/disc after 18 hrs by disc diffusion method; type: functional; conditions: ATCC 6538, 18 h, read-out: DIZ; procedure, shortened: as §2
[21] = system: Staphylococcus aureus; experiment: Antibacterial activity against methicillin-resistant Staphylococcus aureus clinical isolate 307/08 after 18 hrs by twofold serial agar dilution technique; type: functional; conditions: clinical isolate 307/08, 18 h; procedure, shortened: as §1
[22] = system: Staphylococcus aureus; experiment: Antibacterial activity against methicillin-resistant Staphylococcus aureus clinical isolate 357/09 after 18 hrs by twofold serial agar dilution technique; type: functional; conditions: clinical isolate 357/09, 18 h; procedure, shortened: as §1
[23] = system: Staphylococcus aureus; experiment: Antibacterial activity against Staphylococcus aureus ATCC 6538 after 18 hrs by twofold serial agar dilution technique; type: functional; conditions: ATCC 6538, 18 h
Procedure, shortened: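 Twofold serial agar dilution on Mueller–Hinton II agar, following CLSI guidelines. Compounds were dissolved in methanol or DMSO and tested at final agar concentrations of 3.125–400 µg/mL. Final inoculum was 10^4 CFU/mL.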

[24] = system: Micrococcus luteus; experiment: Antibacterial activity against Micrococcus luteus ATCC 9341 after 18 hrs by twofold serial agar dilution technique; type: functional; conditions: ATCC 9341, 18 h
[25] = system: Staphylococcus aureus; experiment: Antibacterial activity against methicillin-resistant Staphylococcus aureus clinical isolate 325/09 after 18 hrs by twofold serial agar dilution technique; type: functional; conditions: clinical isolate 325/09, 18 h; procedure, shortened: as §1
[26] = system: Staphylococcus aureus; experiment: Antibacterial activity against Staphylococcus aureus NCTC 4163 at 400 ug/disc after 18 hrs by disc diffusion method; type: functional; conditions: NCTC 4163, 18 h, read-out: DIZ; procedure, shortened: as §2
[27] = system: Enterococcus hirae; experiment: Antibacterial activity against Enterococcus hirae ATCC 10541 after 18 hrs by twofold serial agar dilution technique; type: functional; conditions: ATCC 10541, 18 h

Row | SMILES | MIC [1] [µg/mL] | diameter of the inhibition zone (DIZ) [2] | diameter of the inhibition zone (DIZ) [3] | MIC [4] [µg/mL] | diameter of the inhibition zone (DIZ) [5] | MIC [6] [µg/mL] | MIC [7] [µg/mL] | MIC [8] [µg/mL] | MIC [9] [µg/mL] | MIC [10] [µg/mL] | diameter of the inhibition zone (DIZ) [11] | MIC [12] [µg/mL] | zone of inhibition at 400 µg/disc [13] [mm] | diameter of the inhibition zone (DIZ) [14] | MIC [15] [µg/mL] | MIC [16] [µg/mL] | EC50 [17] [µM] | diameter of the inhibition zone (DIZ) [18] | MIC [19] [µg/mL] | zone of inhibition at 400 µg/disc [20] [mm] | other results
1 | S=C(Nc1ccc(I)cc1)Nc1nc[nH]n1 | 25 (≈ 72.4 µM) | inactive | inactive | 12.5 (≈ 36.2 µM) | inactive | 12.5 (≈ 36.2 µM) | 25 (≈ 72.4 µM) | 25 (≈ 72.4 µM) | 25 (≈ 72.4 µM) | 50 (≈ 145 µM) | inactive | 50 (≈ 145 µM) | 16 | inactive | 50 (≈ 145 µM) | 12.5 (≈ 36.2 µM) | > 46 | inactive | 25 (≈ 72.4 µM) | 12 | MIC [21]: 50 µg/mL (≈ 145 µM); MIC [22]: 50 µg/mL (≈ 145 µM); MIC [23]: 25 µg/mL (≈ 72.4 µM); MIC [24]: 12.5 µg/mL (≈ 36.2 µM); MIC [25]: 25 µg/mL (≈ 72.4 µM); zone of inhibition at 400 µg/disc [26]: 12 mm; MIC [27]: 400 µg/mL (≈ 1160 µM)
2 | S=C(Nc1ccc(Br)cc1)Nc1nc[nH]n1 | 25 (≈ 83.8 µM) | inactive | inactive | 25 (≈ 83.8 µM) | inactive | 12.5 (≈ 41.9 µM) | 25 (≈ 83.8 µM) | 25 (≈ 83.8 µM) | 50 (≈ 168 µM) | 25 (≈ 83.8 µM) | inactive | 50 (≈ 168 µM) | 29 | inactive | 100 (≈ 335 µM) | 12.5 (≈ 41.9 µM) | > 100 | inactive | 25 (≈ 83.8 µM) | 16 | MIC [21]: 50 µg/mL (≈ 168 µM); MIC [22]: 50 µg/mL (≈ 168 µM); MIC [23]: 50 µg/mL (≈ 168 µM); MIC [24]: 25 µg/mL (≈ 83.8 µM); MIC [25]: 50 µg/mL (≈ 168 µM); zone of inhibition at 400 µg/disc [26]: 17 mm; MIC [27]: 400 µg/mL (≈ 1340 µM)
